# Screening results as filed in PubChem.
# Sampled rows, rich in hits. Any-hit rate of the full collection: about 3.8%.
# T cell modulator = T cell immune modulators affecting CD8 T cell-vesicle binding; 2C CD8+ T cell-vesicle binding, flow cytometry; stronger effect = lower value; response (vesicle binding), % at 7 µM; hit rate 0.068% among 330,000; AID 2052;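 active means response, share of CD8 T cells binding vesicles, and their 90th percentile fluorescence all below set limits, cut at about 80% in these data, passing the limit was not always enough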;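 further: values below 100% mean blocked vesicle binding to the CD8+ T cells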
#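 Read-out – percent CD8+ FL2 mean versus row control · System – murine 2C transgenic CD8+ T lymphocytes · Times – 1.5 h cell–vesicle binding at 37 °C, then 20 min icy labelling · Control set – naked vesicles low, QL9 vesicles with vehicle high · Detection – cytometric PE anti-B7-1 and Alexa647 anti-CD8 signals after 1% paraformaldehyde fixation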
# Granule exo inh = blocks lytic granule exocytosis; hit rate 0.66% among 360,000; AID 651702; TALL-104 LAMP-1 surface exposure, flow cytometry; cells stimulated with thapsigargin and PMA; inhibition, % at 10 µM;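 active means inhibition above about 55%, limit read from the data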
# V-ATPase pH = alters yeast V-ATPase proton transport | S. cerevisiae, pHLuorin cytosolic pH fluorescence | response, % at 10 µM | hit rate 0.37% among 350,000; in the data active means response mostly above about 7.3%, no sharp cut-off; inactive means mostly below about 5.4%; further: actives read high
# Beta2AR agonist = agonists of human beta-2 adrenergic receptor inducing internalization | P07550 | Am2.2-beta2AR cells, FAP receptor internalization, flow cytometry | response, % (no concentration beside the values) | hit rate 0.43% among 340,000 | AID 504454;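 active means response above a set limit, near 3 SD of response in nonfluorescent compounds, cut at about 42% in these data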
# Target sequence (P07550 whole entry, looked up): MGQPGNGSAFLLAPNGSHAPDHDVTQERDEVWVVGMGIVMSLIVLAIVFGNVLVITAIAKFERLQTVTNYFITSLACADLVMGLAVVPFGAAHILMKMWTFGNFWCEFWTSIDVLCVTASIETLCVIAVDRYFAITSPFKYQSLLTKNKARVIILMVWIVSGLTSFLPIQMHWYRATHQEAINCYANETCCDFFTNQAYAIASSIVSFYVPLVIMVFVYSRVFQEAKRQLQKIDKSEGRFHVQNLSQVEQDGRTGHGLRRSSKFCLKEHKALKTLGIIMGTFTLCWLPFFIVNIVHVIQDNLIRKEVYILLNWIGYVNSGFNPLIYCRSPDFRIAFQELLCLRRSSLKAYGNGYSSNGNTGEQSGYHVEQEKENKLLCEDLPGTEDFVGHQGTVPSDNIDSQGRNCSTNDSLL
# rCAG binder = molecules binding r(CAG) RNA repeats. r(CAG) RNA repeat, TO-PRO-1 dye displacement fluorescence. inhibition, % at 3 µM. hit rate 1.3% among 370,000;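 active means inhibition above the plate cutoff, the mean of all test compounds on that plate plus 3 SD, cut at about 35% in these data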;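 further: 0% = DMSO alone and 100% = 100 µM mitoxantrone as full dye displacement; higher means more dye released from RNA so lower well fluorescence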
# MPTP block = blocks calcium-induced mitochondrial swelling | isolated mouse mitochondria, Ca2+ swelling absorbance, 30 min | inhibition, % at 10 µM | hit rate 1.4% among 360,000 | AID 602449;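 active means inhibition of 50% or more, scaled per plate between neutral and stimulator controls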;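 further: 0% = DMSO wells given calcium and 100% = 1 mM EGTA wells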
# Numbers without * were called inactive; i = inactive; x = no result shown.
SMILES,T cell modulator,Granule exo inh,V-ATPase pH,Beta2AR agonist,rCAG binder,MPTP block
Cc1cc(/C=N\NC(=O)CC(=O)NC2CCCCC2)c(C)n1-c1ccc(Cl)c(Cl)c1,253,0,1,56*,2,2
COc1cccc(/C=N/Nc2nc3ccccc3n3cnnc23)c1O,211,1,-4,109*,14,8
N/C(=N\OC(=O)C(c1ccccc1)c1ccccc1)c1ccccn1,153,-1,-2,58*,1,-1
COc1ccccc1CNC(=O)c1c(N)n(CCCN2CCOCC2)c2nc3ccccc3nc12,x,72*,1,26,9,0
Cc1oc2c(c(=O)c1C)C(=O)CC(c1ccccc1)C2 (stereo not drawn),151,1,-1,4,-2,1
N/C(=N\OC(=O)COc1ccc(Br)cc1Cl)c1ccccn1,204,-4,22*,-19,-1,-2
Cc1c[nH]c2cccc(-c3ccc4c(c3)OCO4)c12,x,x,x,x,3,x
COC(=O)[C@]12C[C@H](CC(=O)N3CCN(C(=O)c4ccco4)CC3)C(=O)N(Cc3ccc(Cl)cc3Cl)C1=C[C@H](C1CCCC1)O[C@@H]2C,x,x,x,x,9,x
O=C(O)CCCN1C(=O)/C(=C\c2ccc(-c3nc4ccccc4s3)o2)SC1=S,279,76*,-2,53*,27,36
C[C@@]12C(=O)OC(=O)[C@]1(C)C1CCC2O1,91,-5,0,81*,3,-1
CCC(=O)Nc1cccc(C(=O)/C=C/c2ccccc2)c1,104,3,x,54*,3,3
COc1cc(/C=C2/C(=N)N3C=CSC3=NC2=O)ccc1OCCCOc1cc(C)ccc1C,234,-1,0,63*,6,0
CCCCN(CCCC)S(=O)(=O)c1ccc(NC(=O)Cc2cccs2)cc1,244,20,-5,51*,20,16
COc1ccc(/C=C/C(=O)NC(=S)NNC(=O)c2c(-c3ccccc3)noc2C)cc1,239,-2,-1,9,12,14
CCOC(=O)N1CCN(C(=O)C[C@H]2C(=O)N(CCCOC)C3=CCCC[C@@]32C(=O)OCC)CC1,x,x,x,x,2,x
COc1ccccc1NC(=O)CN(c1ccccc1)S(=O)(=O)c1ccccc1,i,23,6,4,3,0
CN1C/C(=C/c2cccnc2)C(=O)/C(=C/c2cccnc2)C1,646,24,-7,43*,-1,-4
COc1cc2nc(Nc3cccc(F)c3)nc(N)c2cc1OC,169,62*,-2,23,7,0
CCCCCCSC1=C(C#N)C(=O)NC2(CCCCC2)S1,420,2,-2,4,70*,7
CCOC(=O)CCCCC(=O)c1[nH]c(=O)[nH]c1CSc1nc(-c2ccccc2)c(C#N)c(=O)[nH]1,i,-1,1,-4,56*,2
COc1ccc(S[C@]2(C(=O)N3CCOCC3)CC(=O)N[C@@H]2c2ccc(OC)cc2)cc1,x,x,x,x,5,x
O=C(N[C@H](C(=O)N1CCC[C@H]1C(=O)NCCc1ccccc1Cl)c1ccccc1)c1cccs1,x,x,x,x,0,x
CC(=O)Nc1ccc(NC(=O)C(C)OC(=O)c2cccc(S(=O)(=O)N3CCCCCC3)c2)cc1 (stereo not drawn),563,-5,15*,-5,3,0
CCn1c2c(n(C(C)=O)c1=O)C[C@@H](c1ccccc1)[C@@H](C)[C@@H](C(=O)N1CCCC1)C2,x,x,x,x,0,x
CCC(=O)OCCNc1cc(Sc2nc3ccccc3[nH]2)c2nonc2c1[N+](=O)[O-],390,41,-1,78*,12,2
SMILES,T cell modulator,Granule exo inh,V-ATPase pH,Beta2AR agonist,rCAG binder,MPTP block
COC(=O)C1=C(C)N(Cc2cccc(C(F)(F)F)c2)C(=NCc2cc(OC)c(OC)c(OC)c2)NC1c1cccc(F)c1 (stereo not drawn),x,x,x,x,5,x
Cc1ccc(NC(=S)NCC23C=CC(O2)C2C(=O)N(c4ccc(C)cc4)C(=O)C23)cc1 (stereo not drawn),208,30,0,0,3,2
COCCCNCCCCOc1ccc(OCc2ccccc2)cc1,244,8,-2,2,0,3
O=C(COc1ccccc1F)NCC(c1ccco1)N1CCCC1 (stereo not drawn),50*,-1,-2,7,-4,-1
Cc1cc(N/N=C/c2ccccc2O)c2ccccc2n1,254,76*,0,4,16,13
S=C1Nc2ccccc2CS1,x,2,1,x,4,0
CCn1c2ccccc2c2cc(NC(=O)COC(=O)c3cccc(F)c3)ccc21,x,x,x,x,5,x
